Data published in ChEMBL document CHEMBL1275590, “Novel arylimidamides for treatment of visceral leishmaniasis” (Antimicrob Agents Chemother, 2010).

Legend:
[1] = Induction of mutagenicity in Salmonella serovar Typhimurium TA 100 assessed as number of revertant colonies at 5 ug by Ames assay; format: toxicity, Salmonella enterica subsp. enterica serovar Typhimurium; settings: in vivo
How it was run: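 Plate incorporation method with TA100, with and without Aroclor 1254-induced rat liver S9 (10% vol/vol). Compound dissolved in sterile water, serially diluted; plates scored for revertant count and background lawn versus controls. Mutagen if mean revertants at least 2-fold over mean solvent control. Positive controls: 2-nitrofluorene and sodium azide without S9, 2-aminoanthracene with S9; water and DMSO vehicles.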

[2] = Induction of mutagenicity in Salmonella serovar Typhimurium TA 98 assessed as number of revertant colonies at 2 ug by Ames assay in presence of Aroclor 1254-induced rat liver S9 metabolic activation system; format: toxicity, subcellular, Salmonella enterica subsp. enterica serovar Typhimurium
How it was run: (§1)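 Ames plate incorporation with S. Typhimurium TA98 and TA100, with or without Aroclor 1254-induced rat liver S9 (10% vol/vol). Compound was dissolved in sterile water and serially diluted to 1–500 μg/plate. Positive controls were 2-nitrofluorene and sodium azide without S9, and 2-aminoanthracene with S9; sterile water and DMSO served as vehicles. Revertant colonies and background lawn were scored. A mutagen was defined as a mean revertant count at least 2-fold over solvent control. Single experiment.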

[3] = Induction of mutagenicity in Salmonella serovar Typhimurium TA 100 assessed as number of revertant colonies at 2 ug by Ames assay in presence of Aroclor 1254-induced rat liver S9 metabolic activation system; format: toxicity, subcellular, Salmonella enterica subsp. enterica serovar Typhimurium; how it was run: as §1
[4] = Induction of mutagenicity in Salmonella serovar Typhimurium TA 98 assessed as number of revertant colonies at 5 ug by Ames assay; format: toxicity, Salmonella enterica subsp. enterica serovar Typhimurium; settings: in vivo; how it was run: as §1
Leishmania amazonensis = experiment: Antileishmanial activity against intracellular Leishmania amazonensis amastigotes; format: functional, organism-based
Leishmania donovani [5] = experiment: Antileishmanial activity against intracellular Leishmania donovani LV82 amastigotes; format: functional, organism-based
How it was run: (§2)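 CD-1 mouse peritoneal macrophages, 5 × 10^4 cells/well in RPMI 1640 + 10% heat-inactivated FBS, adhered overnight. Infected overnight with stationary-phase LV82 promastigotes (5:1 parasite:macrophage), 37°C, 5% CO2. Medium then replaced with compound or vehicle for 72 h at 37°C. Methanol-fixed, Giemsa-stained; % infected macrophages counted at ×1,000. IC50 by four-parameter logistic nonlinear regression.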

Leishmania major = experiment: Antileishmanial activity against intracellular Leishmania major amastigotes; format: functional, organism-based
Leishmania donovani [6] = experiment: Antileishmanial activity against Leishmania donovani axenic amastigotes; format: functional, organism-based
Leishmania donovani [7] = experiment: Antileishmanial activity against intracellular Leishmania donovani LV82 amastigotes infected in CD-1 mouse peritoneal macrophage; format: functional, organism-based; how it was run: as §2
Leishmania donovani [8] = experiment: Antileishmanial activity against Leishmania donovani WR378 infected in golden Syrian hamster assessed as reduction in liver parasitemia at 30 mg/kg/day, po administered for five days; format: functional; settings: 120 h
How it was run: (§3)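 11-day golden hamster VL model adapted from an 8-day method, using L. donovani WR378 metacyclic promastigotes. Dosing was oral, once daily for 5 days. Animals were euthanized on day 11 post-infection. Liver, spleen and femoral bone marrow (flushed with Schneider's medium) were harvested.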

Leishmania donovani [9] = experiment: Antileishmanial activity against Leishmania donovani WR378 infected in golden Syrian hamster assessed as reduction in spleen parasitemia at 30 mg/kg/day, po administered for five days; format: functional; settings: 120 h; how it was run: as §3
Leishmania donovani [10] = experiment: Antileishmanial activity against Leishmania donovani WR378 infected in golden Syrian hamster assessed as reduction in bone marrow parasitemia at 30 mg/kg/day, po administered for five days; format: functional; settings: 120 h; how it was run: as §3

SMILES | IC50 (Leishmania amazonensis) | IC50 (Leishmania donovani [5]) | IC50 (Leishmania major) | IC50 (Leishmania donovani [6]) | IC50 (Leishmania donovani [7]) | other results
[N-]=[N+]=[N-].[Na+] [SODIUM AZIDE] |  |  |  |  |  | Activity [1]: 1882
Nc1ccc2cc3ccccc3cc2c1 [2-AMINOANTHRACENE] |  |  |  |  |  | Activity [2]: 2744; Activity [3]: 2563
O=[N+]([O-])c1ccc2c(c1)Cc1ccccc1-2 [2-NITROFLUORENE] |  |  |  |  |  | Activity [4]: 1573
NC[C@@H]1O[C@H](O[C@H]2[C@@H](O)[C@H](O[C@@H]3[C@@H](O)[C@H](N)C[C@H](N)[C@H]3O[C@H]3O[C@H](CO)[C@@H](O)[C@H](O)[C@H]3N)O[C@@H]2CO)[C@H](N)[C@@H](O)[C@@H]1O [PAROMOMYCIN] | 19 µM | > 50 µM | 25 µM | > 50 µM | > 100 µM | 
N=C(N)c1ccc(OCCCCCOc2ccc(C(=N)N)cc2)cc1 [PENTAMIDINE] | 0.83 µM | > 50 µM |  |  | 14 µM | 
CCCCCCCCCCCCCCCCOP(=O)([O-])OCC[N+](C)(C)C [MILTEFOSINE] |  | 2.7 µM | 25 µM | 8.5 µM | 24 µM | inhibition in vivo at 30 mg/kg/day (Leishmania donovani [8]): 88%; inhibition in vivo at 30 mg/kg/day (Leishmania donovani [9]): 79%; inhibition in vivo at 30 mg/kg/day (Leishmania donovani [10]): 91%
C[C@@H]1[C@H](O)[C@@H](C)/C=C/C=C/C=C/C=C/C=C/C=C/C=C/[C@H](O[C@@H]2O[C@H](C)[C@@H](O)[C@H](N)[C@@H]2O)C[C@@H]2O[C@](O)(C[C@@H](O)C[C@@H](O)[C@H](O)CC[C@@H](O)C[C@@H](O)CC(=O)O[C@H]1C)C[C@H](O)[C@H]2C(=O)O [AMPHOTERICIN B] | 0.14 µM | 0.066 µM | 0.21 µM | 0.098 µM | 8.2 µM | 
